Active and inactive are the calls of the source. The rule behind the calls is not given here.
Assays:
J774.A1 [1] = experiment: Stimulation of TNFalpha production in mouse J774.A1 cells at 50 uM after 24 hrs by ELISA relative to untreated control; assay type: functional
Method in brief: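 Murine J774.A1 macrophages grown in DMEM with 10% heat-inactivated FBS and 10 mM HEPES at 37°C under 5% CO2, detached by scraping. Plated at 2×10^5 cells/well in medium with 3% FBS and exposed 24 hr to compound, DMSO vehicle or LPS. Supernatant TNF-α measured by murine ELISA against a standard curve. Reported as fold-increase over DMSO control.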

J774.A1 [2] = experiment: Cytotoxicity against mouse J774.A1 cells assessed as effect on cell viability at <=50 uM after 24 hrs; assay type: cell-based; settings: j774.a1, 24 h

Row | Compound | Activity (J774.A1 [1]) | fold change (FC) (J774.A1 [1]) | Activity (J774.A1 [2])
1 | CN(C)c1ccc(/C=N/NC(=O)c2ccc3c(c2)OCO3)cc1 | inactive | – | –
2 | Cc1ccc(-c2ccc(/C=N/NC(=O)c3ccncc3)o2)cc1Cl | – | 50 | Non-toxic
3 | CN(C)c1ccc(/C=N\NC(=O)c2cccc(F)c2)cc1 | inactive | – | –
4 | COc1cc(/C=N\NC(=O)c2ccc3c(c2)OCO3)ccc1OC(=O)c1ccco1 | inactive | – | –
5 | O=C(N/N=C/c1ccc(-c2ccc(Cl)c(Cl)c2)o1)c1ccccc1O | inactive | – | –
6 | CCOc1ncccc1C(=O)N/N=C/c1ccc([N+](=O)[O-])o1 | inactive | – | –
7 | O=C(N/N=C/c1ccc(-c2ccc(Br)cc2)o1)c1cccnc1 | inactive | – | Non-toxic
8 | Cc1ccc(C(=O)N/N=C/c2ccc(-c3cccc(Cl)c3Cl)o2)cn1 | inactive | – | Non-toxic
9 | Cc1ccc(C(=O)N/N=C/c2ccc(-c3ccc(Cl)cc3Cl)o2)cn1 | inactive | – | Non-toxic
10 | O=C(N/N=C/c1ccc(-c2ccc([N+](=O)[O-])cc2Cl)o1)c1ccc2c(c1)OCO2 | – | 35 | –
11 | Cc1ccc(-c2ccc(/C=N/NC(=O)c3cncc(Br)c3)o2)cc1Cl | – | 10 | Non-toxic
12 | O=C(N/N=C/c1cc(Br)cc(Br)c1OC(=O)c1ccccc1)c1ccc2c(c1)OCO2 | – | <5 | –
13 | O=C(N/N=C/c1ccc(-c2cccc(Cl)c2Cl)o1)c1cccnc1 | inactive | – | Non-toxic
14 | COc1ccc(/C=N/NC(=O)c2ccc3c(c2)OCO3)c(OC)c1 | inactive | – | –
15 | O=C(N/N=C/c1ccco1)c1cccc(F)c1 | inactive | – | –
16 | O=C(N/N=C/c1ccc(-c2cc(Cl)ccc2Cl)o1)c1ccc([N+](=O)[O-])cc1 | – | <5 | –
17 | O=C(N/N=C/c1ccco1)c1ccc(Cl)cc1Cl | inactive | – | –
18 | O=C(N/N=C/c1ccc(-c2ccccc2Cl)o1)c1ccc(Cl)cc1Cl | – | <5 | –
19 | Cc1ccc(C(=O)N/N=C/c2ccc(C)o2)cc1 | inactive | – | –
20 | O=C(N/N=C/c1cc(Br)c(Br)o1)c1ccc2c(c1)OCCO2 | inactive | – | –
21 | O=C(N/N=C/c1ccc(-c2cc(Cl)c(Cl)cc2Cl)o1)c1cccnc1 | inactive | – | Non-toxic
22 | O=C(N/N=C/c1ccc(-c2cccc(C(F)(F)F)c2)o1)c1ccc(F)cc1 | – | 35 | –

Row | Compound | Activity (J774.A1 [1]) | fold change (FC) (J774.A1 [1]) | Activity (J774.A1 [2])
23 | O=C(N/N=C/c1ccco1)c1ccc(Br)cc1O | inactive | – | –
24 | O=C(N/N=C/c1ccc([N+](=O)[O-])o1)c1cc([N+](=O)[O-])cc([N+](=O)[O-])c1O | inactive | – | –
25 | Cc1ccc(C(=O)N/N=C/c2ccc(-c3ccc(Cl)cc3)o2)cn1 | inactive | – | Non-toxic
26 | O=C(N/N=C/c1ccco1)c1cccnc1 | inactive | – | –
27 | COc1ccc(C(=O)N/N=C/c2ccc(-c3ccc(Cl)c(C(=O)O)c3)o2)cc1 | inactive | – | –
28 | O=C(N/N=C/c1ccc(-c2ccc(Cl)c(Cl)c2)o1)c1ccncc1 | inactive | – | Non-toxic
29 | O=C(N/N=C/c1ccc(-c2ccc([N+](=O)[O-])cc2)o1)c1cccc(O)c1 | inactive | – | –
30 | COc1ccccc1OCc1ccc(C(=O)N/N=C/c2ccco2)cc1 | inactive | – | –
31 | O=C(N/N=C/c1ccc([N+](=O)[O-])o1)c1ccc(O)cc1O | inactive | – | –
32 | O=C(N/N=C/c1ccc(-c2cccc(C(F)(F)F)c2)o1)c1cc(I)ccc1Cl | – | <5 | –
33 | COc1ccc(C(=O)N/N=C\c2ccc(N(C)C)cc2)cc1 | inactive | – | –
34 | CN(C)c1ccc(/C=N\NC(=O)c2ccc([N+](=O)[O-])cc2)cc1 | – | 25 | –
35 | COc1ccc(/C(C)=N/NC(=O)c2ccc3c(c2)OCCO3)cc1[N+](=O)[O-] | inactive | – | –
36 | O=C(N/N=C/c1ccc(-c2cccc(Br)c2)o1)c1ccccn1 | inactive | – | Non-toxic
37 | O=C(N/N=C/c1ccco1)c1ccccc1 | inactive | – | –
38 | Cc1ccc(C(=O)N/N=C/c2ccc(-c3cccc(Br)c3)o2)cn1 | inactive | – | Non-toxic
39 | Cc1ccc(C(=O)N/N=C/c2ccc(-c3ccc(Cl)c(Cl)c3)o2)cn1 | inactive | – | Non-toxic
40 | Cc1ccc(C(=O)N/N=C/c2ccc(-c3cccc(Cl)c3)o2)cn1 | inactive | – | Non-toxic
41 | Cc1ccc(C(=O)N/N=C/c2ccc(-c3cc(Cl)c(Cl)cc3Cl)o2)cn1 | – | <5 | –
42 | O=C(N/N=C/c1ccc(-c2ccc(Cl)c(Cl)c2)o1)c1ccc2c(c1)OCO2 | – | <5 | –
43 | COc1cc(Br)ccc1C(=O)N/N=C/c1ccco1 | inactive | – | –
44 | COc1ccc(-c2ccc(/C=N/NC(=O)c3ccc([N+](=O)[O-])cc3)o2)cc1Cl | inactive | – | –

Row | Compound | Activity (J774.A1 [1]) | fold change (FC) (J774.A1 [1]) | Activity (J774.A1 [2])
45 | O=C(N/N=C/c1cc(Br)cc(I)c1O)c1ccc2c(c1)OCCO2 | inactive | – | –
46 | O=C(/C=C\c1ccco1)Oc1ccc(/C=N\NC(=O)c2ccc3c(c2)OCO3)cc1 | inactive | – | –
47 | O=C(N/N=C/c1c(O)ccc2ccccc12)c1ccc2c(c1)OCO2 | inactive | – | –
48 | Cc1ccc(-c2ccc(/C=N/NC(=O)c3cccnc3)o2)cc1Cl | – | 60 | Non-toxic
49 | O=C(N/N=C/c1cc(Br)c(Br)o1)c1ccc2c(c1)OCO2 | – | <5 | –
50 | C/C(=N\NC(=O)c1ccc2c(c1)OCO2)c1cccc([N+](=O)[O-])c1 | inactive | – | –
51 | O=C(N/N=C/c1ccc(-c2ccc(Cl)cc2Cl)o1)c1cncc(Br)c1 | inactive | – | Non-toxic
52 | O=C(N/N=C/c1ccc(-c2cccc(C(F)(F)F)c2)o1)c1ccc([N+](=O)[O-])cc1 | – | <5 | –
53 | O=C(N/N=C/c1ccc(-c2ccc(Cl)c([N+](=O)[O-])c2)o1)c1ccc2c(c1)OCO2 | inactive | – | –
54 | O=C(N/N=C/c1ccc(-c2ccccc2Cl)o1)c1cccnc1 | inactive | – | Non-toxic
55 | O=C(N/N=C/c1ccc(-c2ccc(Cl)cc2)o1)c1cccnc1 | – | 15 | Non-toxic
56 | O=C(N/N=C1\C(=O)N(Cc2cccc3ccccc23)c2ccccc21)c1ccc2c(c1)OCO2 | inactive | – | –
57 | COc1ccc(Br)cc1C(=O)N/N=C/c1ccc(C)o1 | inactive | – | –
58 | Cc1cc(C)n(Cc2ccc(C(=O)N/N=C/c3ccco3)cc2)n1 | inactive | – | –
59 | O=C(N/N=C/c1ccc(-c2ccc(Cl)cc2)o1)c1cncc(Br)c1 | – | 25 | Non-toxic
60 | O=C(N/N=C/c1cc(/N=N\c2cccc(C(F)(F)F)c2)ccc1O)c1ccc2c(c1)OCO2 | inactive | – | –
61 | O=C(N/N=C/c1ccc(-c2cccc(Cl)c2)o1)c1cccnc1 | – | 17 | Non-toxic
62 | CC(C)(C)c1ccc(C(=O)N/N=C/c2ccc(-c3ccc([N+](=O)[O-])cc3)o2)cc1 | inactive | – | –
63 | O=C(N/N=C/c1ccc(-c2cccc(Cl)c2Cl)o1)c1ccccc1 | – | 8 | –
64 | COc1cc(/C=N\NC(=O)c2ccc3c(c2)OCO3)ccc1OCc1ccccc1 | – | 7 | –
65 | O=C(N/N=C/c1ccc(Br)o1)c1ccccc1 | inactive | – | –
66 | Cc1ccc(C(=O)N/N=C/c2ccc(-c3ccc(C)c(Cl)c3)o2)cn1 | – | 21 | Non-toxic

Row | Compound | Activity (J774.A1 [1]) | fold change (FC) (J774.A1 [1]) | Activity (J774.A1 [2])
67 | O=C(N/N=C/c1ccc(-c2cccc(C(F)(F)F)c2)o1)c1ccc(Br)cc1 | inactive | – | –
68 | O=C(N/N=C/c1cc(/N=N\c2cccc3ccccc23)ccc1O)c1ccc2c(c1)OCO2 | inactive | – | –
69 | CCOc1cc(/C=N\NC(=O)c2ccc3c(c2)OCO3)ccc1OC(=O)c1ccc(Br)cc1 | – | <5 | –
70 | COc1ccc(Cl)cc1/C=N/NC(=O)c1ccc2c(c1)OCCO2 | inactive | – | –
71 | CCN1C(=O)/C(=N\NC(=O)c2ccc3c(c2)OCO3)c2ccccc21 | inactive | – | –
72 | O=C(N/N=C/c1ccc(-c2ccc(Cl)cc2)o1)c1ccncc1 | inactive | – | Non-toxic
73 | CC(C)N1C(=O)/C(=N\NC(=O)c2ccc3c(c2)OCO3)c2ccccc21 | inactive | – | –
74 | Cc1ccc(C(=O)N/N=C/c2ccc(-c3cccc(C(F)(F)F)c3)o2)cn1 | – | <5 | –
75 | O=C(O)COc1ccccc1/C=N/NC(=O)c1ccc2c(c1)OCO2 | inactive | – | –
76 | O=C(N/N=C/c1ccc(-c2ccc(O)c(C(=O)O)c2)o1)c1cccnc1 | inactive | – | –
77 | O=C(/C=C/c1ccco1)Oc1cccc(/C=N/NC(=O)c2ccc3c(c2)OCO3)c1 | inactive | – | –
78 | O=C(N/N=C/c1ccc(-c2cccc(Cl)c2)o1)c1ccc([N+](=O)[O-])cc1 | inactive | – | –
79 | COc1cc(/C=N\NC(=O)c2cccc(C)c2O)ccc1OCc1ccccc1 | inactive | – | –
80 | O=C(N/N=C/c1ccc(-c2ccc(Cl)cc2Cl)o1)c1ccccc1[N+](=O)[O-] | inactive | – | –
81 | CN(C)c1ccc(/C=N\NC(=O)c2ccccc2O)cc1 | inactive | – | –
82 | O=C(N/N=C/c1ccc(-c2cccc(Br)c2)o1)c1cccnc1 | – | 50 | –
83 | CCc1ccc(C(=O)N/N=C/c2ccc(-c3ccc(C)c(Cl)c3)o2)nc1 | inactive | – | Non-toxic
84 | O=C(N/N=C/c1ccc(I)o1)c1ccccc1F | inactive | – | –
85 | Cc1ccc(C(=O)N/N=C/c2ccc(-c3cc(Cl)ccc3Cl)o2)cn1 | inactive | – | Non-toxic
